GRK2 inh – blocks RNA aptamer binding to human GRK2; P25098; bead flow cytometry, FAM-aptamer displacement from GRK2; inhibition of aptamer binding, % at 10 µM; hit rate 0.59% among 330,000; AID 488847;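 active means inhibition of aptamer binding above 40%, roughly 3 SD of noise, on plates passing a quality check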;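 further: median bead fluorescence of bound FAM aptamer so fluorescent compounds give negative values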
Target sequence (P25098 whole entry, looked up): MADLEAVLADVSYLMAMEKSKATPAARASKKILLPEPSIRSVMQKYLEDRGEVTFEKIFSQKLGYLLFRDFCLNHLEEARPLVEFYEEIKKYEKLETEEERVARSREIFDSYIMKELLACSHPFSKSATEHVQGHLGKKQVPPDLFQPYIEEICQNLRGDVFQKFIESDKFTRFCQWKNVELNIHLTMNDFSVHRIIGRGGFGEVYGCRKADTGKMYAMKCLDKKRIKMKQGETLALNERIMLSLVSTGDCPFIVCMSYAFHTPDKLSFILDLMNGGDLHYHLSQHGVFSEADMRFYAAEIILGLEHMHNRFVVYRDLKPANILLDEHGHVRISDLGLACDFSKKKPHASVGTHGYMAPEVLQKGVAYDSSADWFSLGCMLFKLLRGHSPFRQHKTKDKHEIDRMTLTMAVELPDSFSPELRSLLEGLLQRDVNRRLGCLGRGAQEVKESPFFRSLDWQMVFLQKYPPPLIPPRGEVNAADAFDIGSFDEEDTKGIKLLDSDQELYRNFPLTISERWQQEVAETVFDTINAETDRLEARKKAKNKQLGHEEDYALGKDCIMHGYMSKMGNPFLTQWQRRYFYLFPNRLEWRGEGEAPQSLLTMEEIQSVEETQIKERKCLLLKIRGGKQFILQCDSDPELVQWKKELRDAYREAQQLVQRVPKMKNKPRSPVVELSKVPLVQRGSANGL
MEX-5 binding – C. elegans MEX-5 TCR-2 RNA binding activity; Q9XUB2; MEX-5/FITC-TCR2 RNA binding, fluorescence polarization; active compounds read low; activity score (negative = inhibition of binding), % at 10 µM; hit rate 0.38% among 300,000; AID 1832;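 active means inhibition past about -25% in most replicates, and total fluorescence under double the plate's negative control median, limit read from the data; inconclusive means replicates evenly split on the limit, or fluorescence at least double controls; inactive means too little inhibition in most replicates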;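 further: 0% = DMSO and -100% = 5 µM competing unlabeled TCR2 RNA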
C-LANA FP – inhibitors of KSHV LANA C-terminal domain DNA binding | MBP-C-LANA/FAM-LBS DNA binding, fluorescence polarization | inhibition, % at 9 µM | hit rate 0.078% among 340,000;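 active means highest replicate inhibition at or above 60% at 9 µM, even if other replicates fall short; inactive means all replicates below 60% inhibition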;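 further: 0% = neutral control wells and 100% = 4 µM acridine orange control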
Keap1-Nrf2 PPI – disrupts human Keap1 binding to Nrf2 peptide | Q14145 | Keap1 Kelch-Nrf2 peptide fluorescence polarization, 1536-well | inhibition, % at 9.4 µM | hit rate 0.15% among 340,000 | AID 504523; in the data active means inhibition above about 12%; inconclusive means no clear call, values can overlap the other calls; inactive means below about 7.3%;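 further: human Keap1 Kelch domain with fluorescein labeled Nrf2 9mer peptide probe; 0% = neutral control wells and 100% = peptide positive control; higher means more block of Keap1 binding to Nrf2 peptide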
EBV gp42 block – inhibitors of Epstein-Barr virus glycoprotein 42 | Fluorescence polarization binding assay, mP read-out | inhibition, % (tested at 21.74 µM) | hit rate 0.42% among 220,000 | AID 1085; in the data active means inhibition above about 50%
T cell HTS – modulates CD8 T cell binding to vesicles. AID 2052. 2C CD8+ T cell-vesicle binding, flow cytometry; active compounds read low. response (vesicle binding), % at 7 µM. hit rate 0.068% among 330,000;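 active means response, share of CD8 T cells binding vesicles, and their 90th percentile fluorescence all below set limits, cut at about 80% in these data, passing the limit was not always enough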;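 further: values below 100% mean blocked vesicle binding to the CD8+ T cells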
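Also added: QL9-peptide-loaded Drosophila micro-vesicles bearing Ld, ICAM-1 and B7-1; Test system: purified 2C TCR transgenic mouse naive CD8+ T cells; Measured by: cytometric PE anti-B7-1 and Alexa647 anti-CD8 signals after 1% paraformaldehyde fixation; Timing: binding step 1.5 h, 37 °C, antibody labelling 20 min, ice.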
Keap1 Kelch bind – binds and thermally shifts human Keap1 Kelch domain | shares compounds with Keap1-Nrf2 PPI | Keap1 Kelch thermal shift, delta Tm; active compounds read high | max delta Tm, degrees C | hit rate 8% among 400 | AID 651823; in the data active means max delta Tm above about 0.48 degrees C
Dye-only ctr – shifts Sypro Orange melt without protein, a false positive. shares compounds with Keap1-Nrf2 PPI. Sypro Orange dye-only thermal melt, no protein, delta Tm; top dose 26 µM. delta Tm, degrees C (no concentration beside the values). 140 tested, under 10 active;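 active means at highest dose tested, delta Tm positive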
* hit, by the source's call; i = inactive; ? = inconclusive; . = no result shown; + = active, no number. Most compounds without a hit are left out; they make up all but 1.3% or so of the library.

SMILES	GRK2 inh	MEX-5 binding	C-LANA FP	Keap1-Nrf2 PPI	EBV gp42 block	T cell HTS	Keap1 Kelch bind	others
COc1ccc(S(=O)(=O)Oc2ccc(C(=S)N3CCOCC3)cc2OC)cc1	10	0	-1	2	.	233	.
NC(=O)CC(NC(=O)c1ccccc1)c1ccc(N2CCN(c3ccccn3)CC2)c([N+](=O)[O-])c1 (stereo unspecified)	2	-3	3	2	.	462	.
CCCCNc1c2c3c(cccc3n(C)c1=O)C(=O)c1ccccc1-2	0	?	71*	58*	183*	i	0.25
COc1ccc(OC)c(C(=O)c2coc3ccc(O)c(CN(C)C)c23)c1	0	0	9	19*	.	258	-0.11
CS(=O)(=O)N1CCCC(C(=O)Nc2ccc(F)c(F)c2)C1 (stereo unspecified)	2	.	17	42*	.	338	-0.08	Dye-only ctr=-27
COC(=O)Cn1c2ccc(C)cc2c2nc3ccccc3nc21	.	0	0	-2	.	.	.
O=C(CSc1nc2ccccc2c(=O)n1CCCN1CCOCC1)Nc1ccccc1OC(F)F	29	.	12	19*	.	342	-0.14	Dye-only ctr=-23
CN(C)c1ccc(/C=C/c2ccc3ccccc3n2)cc1	4	1	0	-6	-27	178	.
CCN(CC)C(=O)C1c2ccccc2Oc2ccccc21	0	?	77*	39*	.	445	-0.12
Cc1cc(C)n(CC(=O)NNC(=O)CCNC(=O)c2ccccc2Cl)n1	1	0	0	2	.	240	.
C=CCOc1ccc(C=NNc2ccc(S(=O)(=O)Nc3ccccc3C(=O)O)cc2[N+](=O)[O-])cc1OC	5	.	14	13*	.	112	0.91*
CC(C)c1nnc(N2C(=O)C(O)=C(C(=O)c3cccs3)C2c2ccccc2)s1 (stereo unspecified)	.	-66*	35	20*	126*	.	-0.16
Cc1ccc(C)c2sc(NC(=O)CN3C(=O)CCC3=O)nc12	0	-4	-1	2	-6	120	.
CN(C)C(=S)N=c1ssc(=S)n1Cc1ccccc1	.	.	-2	1	.	.	.
COc1cc(Cl)c(C)cc1NCC(=O)Nc1cccc(S(=O)(=O)N2CCCC2)c1	2	.	15	28*	.	335	-0.1	Dye-only ctr=-27
O=C(c1ccc2nc(-c3ccco3)c(-c3ccco3)nc2c1)N1CCN(c2ccccc2)CC1	1	-2	-3	0	6	426	.
O=c1ccc2cc3c4c(c2o1)CCCN4CCC3	6	?	46	38*	129*	131	-0.17
O=C(NCC1CCCO1)C(c1ccncc1)N(Cc1cccs1)C(=O)CN1C(=O)c2ccccc2S1(=O)=O (stereo unspecified)	1	1	-1	0	-4	545	.
COc1ccc(NC(=O)N2CCCc3ccccc32)cc1OC	0	2	-1	0	.	322	.
O=C(COC(=O)CCCN1C(=O)c2cccc3cccc(c23)C1=O)Nc1ccc(Cl)cc1	3	0	0	-2	-9	220	.
C=CCn1cccc(C(=O)Nc2ccc(OC)c(Cl)c2)c1=O	0	0	-2	48*	.	279	-0.06
CCCC(CCC)=NNC(=O)c1ccccc1F	0	-2	-1	-1	-10	291	.
O=c1[nH]c(-[n+]2ccccc2)c(/C=N/NC([S-])=Nc2ccccc2)s1	1	-82*	26	17*	2	468	-0.07
O=C(COc1coc(CN2CCN(c3ccc(F)cc3)CC2)cc1=O)Nc1ccccc1	0	0	-2	0	.	226	.
Cn1c(=O)c(NCCc2ccccc2)c2c3c(cccc31)C(=O)c1ccccc1-2	29	?	101*	45*	+	646	0
SMILES	GRK2 inh	MEX-5 binding	C-LANA FP	Keap1-Nrf2 PPI	EBV gp42 block	T cell HTS	Keap1 Kelch bind	others
Cc1cc(NC(=O)CSc2nc(-c3cccnc3)ccc2C#N)no1	0	2	-1	-1	-24	303	.
Cc1cc[n+](-c2[nH]c(=O)sc2/C=N/NC([S-])=Nc2ccccc2)cc1	3	-21	48	32*	59*	276	0.09
CN1/C(=C\C=C(C#N)C#N)C(C)(C)c2ccccc21	0	?	165	45*	-62	526	0
COc1cc(C#Cc2c(C=O)n(C)c3ccccc23)cc(OC)c1	2	.	12	30*	.	776	-0.17
O=C(CN1CCN(C(=O)CNC(=O)c2ccc3c(c2)OCO3)CC1)Nc1ccc(F)cc1	2	.	.	62*	.	247	-0.08
Cc1nn(-c2ccccc2Cl)c(Cl)c1/C=N/Nc1nc2ccccc2s1	0	-1	4	34*	-14	463	-0.11
COc1ccc(/C=N/N=C2/CC(C)(C)Cc3n[nH]c(=O)cc32)cc1	0	-81*	26	13*	70*	355	-0.17
N#Cc1c(NC(=O)c2ccc(-c3ccccc3[N+](=O)[O-])o2)sc2c1CCCC2	2	0	0	-5	1	213	.
Nn1c(SCC(=O)NCCc2ccc(S(N)(=O)=O)cc2)nnc1C1CCCCC1	1	.	-1	-4	.	285	.
Cc1ccnc(NC(NC(=O)C(C)C)(C(F)(F)F)C(F)(F)F)c1	2	1	2	-5	1	136	.
CC1CN(C(=O)c2cccc(C(=O)N3CC(C)OC(C)C3)c2)CC(C)O1 (stereo unspecified)	0	-1	-1	0	2	108	.
CC1(C)c2[nH]c3ccccc3c2C[C@@H]2C(=O)N(c3ccc(F)cc3F)C(=O)N21	1	?	0	-7	.	0	.
COc1ccc2c(c1)c1nc3ccccc3nc1n2CC(=O)OC(C)C	1	?	29	24*	91*	799	-0.1	Dye-only ctr=-29
O=C1N=c2ccc(Br)cc2=C1c1sc(=S)n(NS(=O)(=O)c2ccccc2)c1O	0	-8	0	53*	18	394	2.7*	Dye-only ctr=-26
CCOC(=O)c1ccc2ncc(C(=O)OCC)c(NCCN(C)C)c2c1	1	1	14	14*	.	452	-0.11	Dye-only ctr=-23
COc1cccc(CN2CC(C(=O)NCCCc3ccc(C)cc3)CCC2=O)c1 (stereo unspecified)	4	-1	1	4	.	279	.
COC(=O)N/N=C/c1cn(Cc2ccccc2Cl)c2ccccc12	3	2	2	17*	12	204	-0.17	Dye-only ctr=-23
CN1/C(=C\C=C(/C#N)C(=O)Nc2ccc(Cl)cc2)C(C)(C)c2ccccc21	1	?	33	14*	6	908	-0.06

Bioassay records (PubChem BioAssay)
